Experiment [1] can be described thus: Cytotoxicity against human QGY cells by MTT assay. In kind it is functional, cell-based. Put shortly: (§1)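 Cells run without irradiation; cytotoxicity read by microculture tetrazolium–formazan (MTT) method, reported as IC50.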
For orientation: Formazan colour is commonly taken as a measure of viable cells.

Another experiment concerns K562. Kind of experiment: Cytotoxicity against human K562 cells by MTT assay. In kind it is functional, cell-based. Put shortly: as §1
The subject of the next experiment is HeLa. Kind of experiment: Cytotoxicity against human HeLa cells by MTT assay. Format: functional, cell-based. Put shortly: as §1
The subject of the next experiment is P388. Kind of experiment: Cytotoxicity against mouse P388 cells by MTT assay. In kind it is functional, cell-based. Put shortly:
as §1

The subject of the next experiment is A549. In words: Cytotoxicity against human A549 cells by SRB assay. Format: functional, cell-based. In short, it runs like this: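 Cells run without irradiation; cytotoxicity read by sulforhodamine B dye staining, reported as IC50.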
Experiment [2] has as its system DNA. In words: Binding affinity to calf thymus DNA by fluorescence quenching technique. Format: nucleic-acid assay. The following applies: Bos taurus. In short, it runs like this: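 Calf-thymus DNA held at 50 µM with compound at […] in Tris–HCl (30 mM, pH 7.5); matching compound-only samples served as controls. Solutions […] 1 day at 25 °C in the dark, then fluorescence wavelength and intensity area measured.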

The test system of experiment [3] is Escherichia coli. In words: Induction of DNA cleavage activity in Escherichia coli pBR322 DNA by gel electrophoresis. In short, it runs like this: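 Plasmid pBR322 DNA (25 ng/µL) incubated with compound at several concentrations in Tris–HCl (20 mM, pH 7.5), 25 °C, 12 h, no irradiation. Products resolved on 1% agarose with ethidium bromide staining; supercoiled (I), nicked (II), linear (III) forms scored; triplicate.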

Experiment [4] deals with Escherichia coli. In words: Induction of DNA photocleavage activity in Escherichia coli pBR322 DNA assessed as form 2 […] in presence of irradiation by gel electrophoresis. In short, it runs like this:
(§2)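 pBR322 DNA (25 ng/µL) with compound at several concentrations in Tris–HCl (20 mM, pH 7.5), irradiated 2 h. Analysed on 1% agarose gel with ethidium bromide; supercoiled form I, nicked form II, linear form III; triplicate runs.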

Experiment [5] concerns Escherichia coli. Kind of experiment: Induction of DNA photocleavage activity in Escherichia coli pBR322 DNA assessed as form 3 linear in presence of irradiation by gel electrophoresis. Put shortly: as §2
The subject of experiment [6] is DNA. Kind of experiment: Binding affinity to calf thymus DNA by circular dichroism spectra. In kind it is nucleic-acid assay. Particulars: Bos taurus. Put shortly: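 CD spectra recorded on 10 µM compound with 100 µM calf-thymus DNA in Tris–HCl buffer (pH 7.0), 1-cm quartz cell, 200–600 nm; buffer-alone spectrum subtracted. DNA checked protein-free by A260/A280 1.8–1.9 and quantified from 260 nm absorbance.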
(In general: Circular dichroism is the unequal absorption of left and right circularly polarised light.)

The source made the active and inactive calls. No cut-off for these calls is given here.

Among the data in ChEMBL document CHEMBL1151790, “Novel angular furoquinolinones bearing flexible chain as antitumor agent: design, synthesis, cytotoxic evaluation, and DNA-binding studies” (Bioorg Med Chem, 2008) are IC50, Kb and Activity values, retold here.

By IC50 is commonly meant the midpoint of a concentration-inhibition curve. Read a low IC50 as greater potency in that assay.

For `Cc1oc2ccc3c(C)cc(=O)n(Cc4ccccc4)c3c2c1C`, the IC50 (in [1]; with K562; in the experiment with HeLa; in the experiment on P388; in the experiment with A549) was > 100 µM throughout. In addition, the Kb in the experiment with DNA [2] is 3.15 ×10⁵ /M.
For the compound `CCOC(=O)Cn1c(=O)cc(C)c2ccc3oc(C)c(C)c3c21`, the 50% inhibitory concentration (IC50) (in experiment [1]; with K562; in the experiment with HeLa; in the experiment with P388; in the experiment with A549) was > 100 µM throughout. The compound further displayed a Kb with DNA [2] of 2.54 ×10⁵ /M.
Take `Cc1oc2ccc3c(C)cc(=O)n(CC(=O)O)c3c2c1C`: in the experiment with HeLa, the IC50 is > 100 µM. The compound also had a Kb in the experiment with DNA [2] of 2.69 ×10⁵ /M.
As for `CCn1c(=O)cc(C)c2ccc3oc(C)c(C)c3c21`, the IC50 (in [1]; with K562; in the experiment with HeLa; in the experiment with P388; in the experiment with A549) was > 100 µM in each case. This compound also came in with a Kb in the experiment with DNA [2] of 2.79 ×10⁵ /M.
As for `Cc1oc2ccc3c(C)cc(=O)[nH]c3c2c1C`, the half-inhibitory concentration (IC50) in [1] is 98.9 µM; with K562, > 100 µM; with HeLa, 89.2 µM; in the experiment with P388 it was > 100 µM; in the experiment on A549, 99.3 µM. This compound came in with a Kb in the experiment with DNA [2] of 2.57 ×10⁵ /M. Moreover, in the experiment on Escherichia coli [3], the outcome was inactive. The outcome in the experiment with Escherichia coli [4] and with Escherichia coli [5] was Active.
In the case of `Cc1oc2ccc3c(C)cc(=O)n(CCN(C)C)c3c2c1C`, the IC50 in experiment [1] is 72.7 µM; with K562, 55.7 µM; with HeLa, 39.1 µM; with P388, 51.5 µM; in the experiment on A549 it was 30.4 µM. In the experiment on DNA [2], this compound had a Kb of 2.66 ×10⁵ /M. In addition, the outcome in the experiment with DNA [6], with Escherichia coli [4] and in the experiment on Escherichia coli [5] was Active. The outcome in the experiment on Escherichia coli [3] was inactive.
Regarding `Cc1oc2ccc3c(C)cc(=O)n(CC(=O)NCCN(C)C)c3c2c1C`, the concentration for half-maximal inhibition (IC50) in the experiment on HeLa worked out at 20.7 µM; with P388, 14.5 µM; in the experiment on A549, 20.4 µM. The compound also displayed a Kb in the experiment on DNA [2] of 1.58 ×10⁵ /M. Also, the outcome in the experiment on Escherichia coli [3] was inactive. Further, the outcome with Escherichia coli [4] and in the experiment with Escherichia coli [5] was Active.
As to `Cc1oc2ccc3c(C)cc(=O)n(CC#N)c3c2c1C`, the IC50 (in experiment [1]; in the experiment on K562; in the experiment with HeLa; in the experiment on P388; with A549) was > 100 µM throughout. In the experiment with DNA [2], this compound showed a Kb of 2.06 ×10⁵ /M.
For the compound `Cc1oc2ccc3c(C)cc(=O)n(CC[N+](C)(C)C)c3c2c1C`, the IC50 with HeLa stood at 49.5 µM. Besides, the Kb with DNA [2] amounted to 3.18 ×10⁵ /M.
`Cc1oc2ccc3c(C)cc(=O)n(CCCN(C)C)c3c2c1C`: the half-inhibitory concentration (IC50) stood at 74.9 µM in [1]; 71.1 µM in the experiment on K562; 35 µM in the experiment on HeLa; 45.3 µM with P388; 29.6 µM in the experiment with A549. In addition, the Kb in the experiment on DNA [2] was 2.53 ×10⁵ /M. Further, the result with Escherichia coli [3] was inactive.
